Assay outcomes as filed in PubChem.
RGS4 act – potentiators or activators of RGS4; HEK293 M3R/inducible RGS4, carbachol calcium flux Fluo4; hits give low values; B-score at 10 µM; hit rate 0.92% among 310,000; AID 463111;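 active = B-score of the integrated calcium signal more than 4 SD below the library mean, with starting fluorescence not abnormally high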;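 note: negative B-score means reduced calcium response which marks RGS4 activation or potentiation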
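Detection: kinetic calcium fluorescence imaging with Fluo4-AM dye, 2 µM / Material: HEK293 cells with stable M3R and inducible RGS4 / Schedule: recording 10 s baseline at 1 Hz, 100 s post-agonist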
RGS4 inh – human RGS4 inhibition; HEK293 M3R/RGS4 inducible, Fluo-4 calcium flux; hits give high values; triggered by carbachol at its EC20; B-score at 10 µM; P49798; hit rate 0.45% among 310,000;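 active = B-score, a plate-corrected calcium signal, over three deviations above library mean, with baseline fluorescence within five deviations of library mean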;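 note: RGS4 expression induced by doxycycline in cells with stable M3 receptor; B-score is computed from the integrated fluorescence ratio over baseline after carbachol; higher B-score means a larger calcium signal and so more RGS4 inhibition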
Target sequence (P49798 whole entry, looked up): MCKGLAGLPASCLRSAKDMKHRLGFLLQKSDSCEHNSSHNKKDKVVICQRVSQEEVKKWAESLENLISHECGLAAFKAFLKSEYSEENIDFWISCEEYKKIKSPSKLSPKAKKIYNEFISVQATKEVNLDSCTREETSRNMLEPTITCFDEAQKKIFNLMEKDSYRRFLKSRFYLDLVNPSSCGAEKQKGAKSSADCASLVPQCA
MrgX1 allo act – human MrgX1 positive allosteric modulation, primary screen; MrgX1-HEK293, Fluo-4 calcium flux, FDSS; hits give high values; B-score at 10 µM; hit rate 0.63% among 310,000;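 active = plate-corrected calcium response at least 3 library SD above typical, normal starting fluorescence, not activating the receptor alone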;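 note: compound read alongside a low EC10 to EC30 dose of BAM8-22 agonist; peak minus trough fluorescence over baseline measured at the second addition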
Target sequence (Q96LB2 whole entry, looked up): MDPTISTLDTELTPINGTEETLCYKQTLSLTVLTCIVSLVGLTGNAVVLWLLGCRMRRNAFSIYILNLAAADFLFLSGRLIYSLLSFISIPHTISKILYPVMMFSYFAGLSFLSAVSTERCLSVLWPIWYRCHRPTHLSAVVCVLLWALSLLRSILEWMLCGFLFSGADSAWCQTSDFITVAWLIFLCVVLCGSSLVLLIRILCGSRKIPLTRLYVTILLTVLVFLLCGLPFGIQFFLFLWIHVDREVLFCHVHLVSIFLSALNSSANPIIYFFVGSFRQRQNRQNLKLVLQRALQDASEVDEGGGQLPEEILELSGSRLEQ
MrgX1 agonist – activates human MrgX1 receptor signaling; Q96LB2; MrgX1-HEK293 cells, Fluo-4 calcium fluorescence, agonist mode; hits give high values; B-score at 10 µM; hit rate 0.44% among 310,000; AID 588627;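 active = calcium response B-score plate-corrected fluorescence ratio at least 3 library SD, with starting fluorescence B-score inside 5 SD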
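times = overnight plating, then 30 min 37 °C plus 30 min room-temperature dye loading | assay system = stable human MrgX1 HEK293 cell line | input = fifteen thousand cells per well | signal = kinetic calcium dye fluorescence, Fluo-4 NW | dosing = compound delivered in addition one of three | read-out = B-scored fluorescence response ratio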
MrgX1 antag – antagonists of human MrgX1 receptor. B-score at 10 µM. AID 588676. hit rate 1.3% among 310,000. Q96LB2. MRGX1-HEK293 calcium flux, Fluo-4, BAM8-22 antagonism; hits give low values;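 active = calcium-response B-score plate-corrected more than 3 library SD below zero, starting fluorescence within 5 deviations, no agonist response on first addition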;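 note: peak minus trough fluorescence over baseline after final BAM8-22 challenge near maximal dose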
RGS4 act valid – RGS4 activation, validation assay. hit rate 89% among 1,100. HEK293 M3R/RGS4 inducible, carbachol calcium flux Fluo4. inhibition, % at 10 µM. shares compounds with RGS4 act. AID 602282;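 active = inhibition above 3 SD of the buffer control wells, cut at about 41% in these data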;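 note: signal is the integrated peak-minus-minimum Fluo4 fluorescence over baseline ratio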
M3R Ca counter – activity in cells without induced RGS4 expression; shares compounds with RGS4 act; HEK293 M3R non-induced RGS4, Fluo4 calcium flux; after carbachol challenge at its EC90; inhibition, % at 10 µM; hit rate 82% among 1,100; AID 602283;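 active = inhibition exceeding 3 SD of buffer-only control wells, cut at about 26% in these data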;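 note: percent drop in integrated peak-minus-baseline over baseline Fluo4 ratio after carbachol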
RGS4 inh valid – RGS4 inhibitor validation; shares compounds with RGS4 inh; HEK293 M3R/RGS4, carbachol calcium Fluo-4 fluorescence; carbachol added at its EC20; 0 = buffer wells, 100 = carbachol control; calcium response, % at 10 µM; hit rate 65% among 1,700; AID 492999;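 active = duplicate-averaged calcium response above the buffer-only control mean plus 5 SD of those controls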;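 note: integrated fluorescence ratio F max minus min over baseline F0; higher response in RGS4-induced cells means RGS4 inhibition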
M3R Ca ctr – non-induced cell nonspecific activity of RGS4 inhibitors; AID 493000; activity (percent), % at 10 µM; HEK293 M3R non-induced, carbachol calcium Fluo-4; submaximal (EC20) carbachol stimulus; buffer wells 0%, carbachol control wells 100%; hit rate 20% among 1,900; shares compounds with RGS4 inh; call rule not given here;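 note: RGS4 induction absent so cells express M3R without RGS4; higher means more calcium signal and flags a non-specific hit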
RGS4 inh ctr2 – second RGS4 inhibitor counter-screen in uninduced cells lacking carbachol. shares compounds with RGS4 inh. HEK293 M3R/RGS4 non-induced, Fluo-4 calcium, no carbachol; normalised: buffer wells 0%, carbachol wells 100%. calcium response (agonist-mode artifact), % at 10 µM. hit rate 22% among 1,900. AID 493001;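 active = duplicate-averaged calcium rise in uninduced cells above buffer wells' mean plus 5 SD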
MrgX1 ant reconf – human MrgX1 receptor antagonism, re-confirmation screen; shares compounds with MrgX1 antag; MrgX1-HEK293, BAM8-22 calcium flux, Fluo-4; hits give low values; remaining BAM8-22 calcium response % of control (hits give low values), % at 10 µM; hit rate 19% among 2,300; AID 602420;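 active = remaining agonist calcium response no higher than 100% minus 3 SD of agonist-only control wells, with starting fluorescence near control levels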;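 note: agonist BAM8-22 given at a near maximal EC90 to ECmax level; peak minus minimum fluorescence divided by baseline after agonist addition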
HEK293 Ca flux – activity in parental HEK293 cells lacking MrgX1 | hit rate 2% among 4,000 | fluorescence ratio F(max-min)/F0 at 10 µM | AID 624111 | Fluo-4 calcium fluorescence, FDSS | shares compounds with MrgX1 antag;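 active = duplicate-averaged calcium fluorescence ratio at least three times the standard deviation of buffer wells, a nonspecific response in parental cells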
HEK293 Ca counter – activity in parental HEK293 cells without MrgX1. parental HEK293 calcium flux, Fluo-4 fluorescence ratio; hits give high values. hit rate 0.4% among 4,000. shares compounds with MrgX1 antag. fluorescence ratio F(max-min)/F0 at 10 µM;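 active = calcium fluorescence ratio, averaged over duplicates, at least 3 SD of the buffer-well ratio, meaning a nonspecific response in receptor-free cells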;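 note: untransfected parental HEK293 lacking MrgX1 used as counterscreen for MrgX1 allosteric activators; fluorescence change taken during the second addition on a kinetic imager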
HEK293 Ca cntr2 – counter-screen for MrgX1 activators: effect in parental HEK293 cells; shares compounds with MrgX1 antag; hit rate 8.7% among 4,000; AID 624115; Fluo-4 calcium fluorescence (FDSS); hits give high values; fluorescence ratio F(max-min)/F0 at 10 µM;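 active = calcium fluorescence ratio at least three times the spread of buffer wells, meaning a non-specific response in parental cells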
Large screens that a line does not name were inactive (follow-up assays come after a bar, where shown). Compounds with a hit are over-represented: about 3.5% of the library has one in this group of screens.

CCOC(=O)C1CCN(C(=O)CCS(=O)(=O)c2ccc3c(c2)n(C)c(=O)c(=O)n3C)CC1	none
COCCn1c(=O)[nH]c2cc(C(=O)Nc3nnc(C)s3)ccc21	none
COc1ccc(CN2CCN(C3CCC3)CC2CCO)c(F)c1 (stereo not given)	none
C=CCNC(=O)NC(=O)COC(=O)c1nc2nccc(C)n2n1	RGS4 inh 4.68 | RGS4 inh valid inactive | M3R Ca ctr inactive | RGS4 inh ctr2 inactive
COc1ccc(CC(=O)Nc2cccc(-c3nnc(-c4cccc(C)c4)o3)c2)cc1OC	RGS4 act -9.9, MrgX1 antag -12 | RGS4 act valid 94 | M3R Ca counter 94 | MrgX1 ant reconf 5.5% | HEK293 Ca flux inactive | HEK293 Ca counter inactive | HEK293 Ca cntr2 inactive
c1ccc(Nc2nc(N3CCCCC3)nc(N3CCCCC3)n2)cc1	RGS4 inh 5.2 | RGS4 inh valid 26% | M3R Ca ctr inactive | RGS4 inh ctr2 inactive
CCOc1cc(/C=N/NC(=O)c2cc3c(ccc4ccccc43)o2)ccc1O	none
O=C/C=C/c1coc2ccc3ccccc3c2c1=O	RGS4 inh 15.4 | RGS4 inh valid 13.0% | M3R Ca ctr 36.5% | RGS4 inh ctr2 inactive
Cc1cccc2c(C(=O)O)c3cccc(C)c3nc12	none
COc1ccc(NC(=O)C(Cc2cc(C)cc(C)c2)C(C)C(=O)O)cc1 (stereo not given)	none
O=C(Nc1cccc(C(F)(F)F)c1)Nc1ccc2[nH]c(=O)[nH]c2c1	none
Cc1ccc(S(=O)(=O)CCC(=O)OCc2cc(C)ccc2C)cc1	none
Cc1c(CC(=O)O)c(=O)oc2c(C)c(OCc3ccccc3Br)ccc12	none
COc1cc(C2(c3ccc(O)c(OC)c3)C(=O)N(C)c3ccc(Br)cc32)ccc1O	RGS4 inh 5.71 | RGS4 inh valid 12.0% | M3R Ca ctr inactive | RGS4 inh ctr2 inactive
CCOC(=O)/C(=C\c1cccnc1)C(=O)c1cc(C(C)=O)c(Nc2ccccc2)s1	RGS4 inh 6.4 | RGS4 inh valid 42% | M3R Ca ctr inactive | RGS4 inh ctr2 9.5%
COC(=O)C(C)Sc1nc2c(c(=O)[nH]c(=O)n2C)n1CCC(C)C (stereo not given)	RGS4 inh 5.69 | RGS4 inh valid 26.5% | M3R Ca ctr 56.0% | RGS4 inh ctr2 inactive
